Data set [1] deals with Protein-tyrosine kinase 6 (Homo sapiens, UniProt Q13882). In words: Inhibition of human BRK.
A short description of data set [2]: Plasma clearance in CD-1 mouse at 1 mg/kg, iv. Further details: dose 1 mg/kg, route intravenous. Format: ADME, organism-based. A digest of the protocol: (§1)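 Mouse IV PK: lateral tail vein dosing, 100 μL in 3% DMSO/30% Solutol/67% PBS; trunk blood from three mice per time point over 6 h. Plasma precipitated with acetonitrile, drug quantified by LCMS/MS against internal standard; noncompartmental analysis.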

The nature of data set [3]: Plasma clearance in SCID mouse at 1 mg/kg, iv. Format: ADME, organism-based. Further details: dose 1 mg/kg, route intravenous. Summed up:
as §1

Data set [4] addresses Ribosomal protein S6 kinase alpha-2 (Homo sapiens, UniProt Q15349). In words: Inhibition of human Rsk3. Summed up:
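Millipore KinaseProfiler activity assays on a 259-kinase panel; kinases inhibited by ≥90% at 1 μM then taken to full IC50 determination.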

Data set [5] in a line: AUC in CD-1 mouse at 10 mg/kg, po. The data set is classed as ADME, organism-based. Also noted: dose 10 mg/kg, route oral. To be noted: plasma. A digest of the protocol: (§2)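 Mouse PK. IV via the lateral tail vein in 3% DMSO/30% Solutol/67% PBS, or oral gavage in 100% PEG400, 100 μL dose volume, after an overnight fast. Trunk blood was taken from three mice per time point over 6 h. Plasma was acetonitrile-precipitated and analysed by LC-MS/MS. Parameters were derived noncompartmentally.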

Data set [6] can be described thus: Drug level in SCID mouse tumor xenografted with human KARPAS299 cells expressing NPM-ALK at 30 mg/kg, po after 6 hrs by LC-MS/MS analysis. The data set is classed as ADME, organism-based, Neoplasm, KARPAS-299. Further details: dose 30 mg/kg, route oral. To be noted: read-out: Drug uptake. (A xenograft is tissue or cells of one species grown in another, often human tumour cells in immunodeficient mice.)

Data set [7] can be described thus: Half life in SCID mouse at 10 mg/kg, po. Format: ADME, organism-based. Also noted: dose 10 mg/kg, route oral. To be noted: in vivo. A digest of the protocol: as §2
The nature of data set [8]: Half life in Beagle dog at 10 mg/kg, po. Format: ADME, organism-based, Canis lupus familiaris. Further details: dose 10 mg/kg, route oral. To be noted: in vivo. Summed up: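 Dog and monkey PK. IV 0.5 mL/kg in 40% HPβCD via the saphenous vein. Oral dosing was 1 mL/kg by gavage in dogs and 2 mL/kg by nasogastric tube in monkeys, after an overnight fast. Serial femoral-vein blood was taken into heparin over 24 h. Plasma was acetonitrile-precipitated and analysed by LC-MS/MS. Parameters were noncompartmental, n = 3, mean ± SEM.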

A short description of data set [9]: Plasma concentration in SCID mouse xenografted with human KARPAS299 cells expressing NPM-ALK at 30 mg/kg, po after 6 hrs by LC-MS/MS analysis. The data set is classed as ADME, organism-based, KARPAS-299. Also noted: dose 30 mg/kg, route oral. A digest of the protocol:
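Pharmacodynamic study: SCID mice bearing subcutaneous Karpas-299 xenografts given single 30 mg/kg oral dose; plasma drug levels measured by LCMS/MS, reported as mean ± SEM.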

A short description of data set [10]: AUC (0 to 12 hrs) in rat 55 mg/kg, po. To be noted: plasma. Also noted: time < 12 hr, dose 55 mg/kg, route oral. The data set is classed as ADME, organism-based. A digest of the protocol: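 Rat oral dose escalation at 10, 30, 55 and 100 mg/kg. Gavage at 5 mL/kg in 40% HPβCD after an overnight fast. Serial tail-vein blood was drawn into heparinized tubes. Plasma was protein-precipitated with acetonitrile and assayed by LC-MS/MS. Cmax and AUC0–12 were derived noncompartmentally; n = 2 at 10 mg/kg.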

Data set [11] in a line: Tmax in Sprague-Dawley rat at 10 mg/kg, po. The data set is classed as ADME, organism-based. Also noted: dose 10 mg/kg, route oral. To be noted: in vivo. A digest of the protocol:
(§3)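 PK: overnight-fasted animals. Rat oral gavage 5 mL/kg in 40% HPβCD, serial tail-vein blood over 6 h. Dog oral gavage 1 mL/kg, monkey nasogastric 2 mL/kg, femoral-vein blood over 24 h. Plasma protein-precipitated with acetonitrile, LCMS/MS with internal standard; noncompartmental analysis, individual animals n = 3, mean ± SEM.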

A short description of data set [12]: Plasma clearance in Beagle dog at 1 mg/kg, iv. The data set is classed as ADME, organism-based, Canis lupus familiaris. Further details: dose 1 mg/kg, route intravenous. Summed up: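 IV PK: rats via lateral tail vein (1 mL/kg; 3% DMSO/30% Solutol/67% PBS), serial tail-vein blood over 6 h. Dogs and monkeys via saphenous vein (0.5 mL/kg in 40% HPβCD), femoral-vein blood over 24 h. Acetonitrile protein precipitation, LCMS/MS; noncompartmental parameters from individual animals, n = 3, mean ± SEM.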

Data set [13] in a line: Tmax in cynomolgus monkey at 10 mg/kg, po. The data set is classed as ADME, organism-based, Macaca fascicularis. Further details: dose 10 mg/kg, route oral. To be noted: in vivo. Summed up:
as §3

For data set [14], the target named is Tyrosine-protein kinase Fer (Homo sapiens, UniProt P16591). In words: Inhibition of human Fer.
Data set [15] is described as follows: Oral bioavailability in Beagle dog at 10 mg/kg. Format: ADME, organism-based, Canis lupus familiaris. To be noted: in vivo. A digest of the protocol:
as §3

From ChEMBL document CHEMBL2062375, “Discovery of an orally efficacious inhibitor of anaplastic lymphoma kinase” (J Med Chem, 2012) come the findings set out here.

Ribosomal protein S6 kinase alpha-2, sequence (Q15349 whole entry): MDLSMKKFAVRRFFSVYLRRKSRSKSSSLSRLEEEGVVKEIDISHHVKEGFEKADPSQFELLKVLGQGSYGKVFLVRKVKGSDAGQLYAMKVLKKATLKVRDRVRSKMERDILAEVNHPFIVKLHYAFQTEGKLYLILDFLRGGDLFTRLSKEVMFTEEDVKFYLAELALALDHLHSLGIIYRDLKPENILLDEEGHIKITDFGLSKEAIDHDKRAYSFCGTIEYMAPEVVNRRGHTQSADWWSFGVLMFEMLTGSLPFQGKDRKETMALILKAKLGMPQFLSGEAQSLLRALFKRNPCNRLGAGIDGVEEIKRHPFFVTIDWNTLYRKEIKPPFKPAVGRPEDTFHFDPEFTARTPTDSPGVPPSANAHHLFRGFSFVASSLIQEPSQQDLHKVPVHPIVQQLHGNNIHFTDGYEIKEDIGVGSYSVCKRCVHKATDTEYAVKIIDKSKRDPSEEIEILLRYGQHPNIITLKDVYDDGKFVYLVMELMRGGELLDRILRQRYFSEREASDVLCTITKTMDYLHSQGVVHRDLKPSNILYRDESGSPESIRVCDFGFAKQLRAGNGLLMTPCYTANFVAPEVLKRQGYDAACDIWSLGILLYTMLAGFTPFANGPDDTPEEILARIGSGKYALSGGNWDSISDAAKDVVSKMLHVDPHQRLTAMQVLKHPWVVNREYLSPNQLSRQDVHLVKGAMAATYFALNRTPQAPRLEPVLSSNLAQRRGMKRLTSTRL
Tyrosine-protein kinase Fer, sequence (P16591 whole entry): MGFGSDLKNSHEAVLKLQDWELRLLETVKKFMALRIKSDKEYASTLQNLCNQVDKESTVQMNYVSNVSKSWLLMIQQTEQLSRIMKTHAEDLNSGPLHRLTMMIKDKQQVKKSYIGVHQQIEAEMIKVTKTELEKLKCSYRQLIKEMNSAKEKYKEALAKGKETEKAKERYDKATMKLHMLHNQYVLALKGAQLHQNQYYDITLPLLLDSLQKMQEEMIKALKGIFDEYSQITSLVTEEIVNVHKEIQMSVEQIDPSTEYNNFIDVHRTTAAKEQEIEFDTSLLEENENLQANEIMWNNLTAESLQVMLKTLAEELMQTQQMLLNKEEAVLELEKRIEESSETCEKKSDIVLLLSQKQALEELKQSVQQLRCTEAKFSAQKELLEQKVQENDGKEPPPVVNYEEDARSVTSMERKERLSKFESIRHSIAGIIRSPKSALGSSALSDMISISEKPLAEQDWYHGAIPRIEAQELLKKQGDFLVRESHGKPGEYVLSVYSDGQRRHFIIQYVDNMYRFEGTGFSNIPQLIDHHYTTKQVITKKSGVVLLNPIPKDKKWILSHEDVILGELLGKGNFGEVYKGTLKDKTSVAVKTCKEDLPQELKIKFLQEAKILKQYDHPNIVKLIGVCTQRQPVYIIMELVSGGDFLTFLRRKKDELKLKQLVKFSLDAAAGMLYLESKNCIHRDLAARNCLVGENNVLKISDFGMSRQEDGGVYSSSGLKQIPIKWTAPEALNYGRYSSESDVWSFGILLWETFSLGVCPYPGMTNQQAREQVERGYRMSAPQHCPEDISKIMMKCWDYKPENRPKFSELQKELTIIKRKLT
Protein-tyrosine kinase 6, sequence (Q13882 whole entry): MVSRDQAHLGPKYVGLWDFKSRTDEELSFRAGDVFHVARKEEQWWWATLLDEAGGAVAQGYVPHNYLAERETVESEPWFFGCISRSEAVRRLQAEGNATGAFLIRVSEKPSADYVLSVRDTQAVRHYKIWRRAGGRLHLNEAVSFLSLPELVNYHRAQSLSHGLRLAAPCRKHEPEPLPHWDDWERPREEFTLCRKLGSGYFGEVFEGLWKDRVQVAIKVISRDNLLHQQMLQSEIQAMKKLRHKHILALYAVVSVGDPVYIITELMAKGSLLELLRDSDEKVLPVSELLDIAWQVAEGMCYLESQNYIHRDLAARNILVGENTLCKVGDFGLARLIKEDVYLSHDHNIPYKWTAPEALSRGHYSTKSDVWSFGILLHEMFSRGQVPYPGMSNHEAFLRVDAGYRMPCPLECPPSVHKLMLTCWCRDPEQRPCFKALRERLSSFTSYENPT

For the compound `COc1c(Nc2ncc(Cl)c(N[C@H]3[C@@H](C(N)=O)[C@@H]4C=C[C@H]3C4)n2)ccc2c1CC[C@@H](N1CCOCC1)CC2`, the IC50 (as a rule, the midpoint of a concentration-inhibition curve) in data set [1] was 73 nM; in [4], 7 nM; in data set [14], 85 nM. Besides, the clearance – broadly, a measure of how efficiently the substance is removed, as volume per time – in [2] was 29 mL/min/kg; in data set [3] it was 6 mL/min/kg; in [12], 40 mL/min/kg. The AUC – broadly, concentration integrated over time – in data set [5] worked out at 2990 ng·h/mL. For the same compound, the concentration at 6 h stood at 2870 ng/g in [6] and 3840 ng/mL in [9]. Also, the half-life (in general, how long it takes for the measured level to halve) in [7] is 1.8 h; in data set [8], 3.3 h. Further, the AUC(0-t) (in general, exposure summed from dosing to a finite time, without extrapolation to infinity) at 12 h in data set [10] is 24100 ng·h/mL. The figures for the Tmax in [11] and in data set [13] were 1.3 h and 4.7 h, respectively. The bioavailability (as a rule, dose-corrected exposure relative to a reference, in per cent) in data set [15] was 52%.
